# Assay outcomes (PubChem)
# Rows were chosen to be rich in hits. Some 3.7% of all compounds tested hit in one or more screens of this group.
# hERG protect: hERG (human) protection from proarrhythmic block; CHO-hERG, FluxOR thallium flux, dofetilide IC70 present; activation (rescue from dofetilide block), less the hit threshold, % at 10 µM; actives 0.51% (n = 310,000); AID 1511;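 active means activation above the mean of controls blocked by dofetilide plus 5 SD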;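 further: thallium influx through hERG after potassium depolarization seen as dye fluorescence rise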
# KCNK3 block: human KCNK3 channel inhibition, primary screen; O14649; CHO-KCNK3 thallium flux, FluxOR fluorescence; hits give low values; B-score at 10 µM; actives 0.84% (n = 340,000); AID 602410;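 active means B-score under library mean minus 4 SD, starting fluorescence ratio at most library mean plus 5 SD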;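 further: more negative B-score means stronger inhibition of thallium flux through KCNK3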
# KCNK9 block: inhibitors of human KCNK9 two-pore domain potassium channel; Q9NPC2; AID 488922; HEK293 KCNK9, FluxOR thallium flux fluorescence; hits give low values; actives 1.2% (n = 310,000); B-score at 10 µM;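 active means ratio B-score over 3 SD below the library mean, with starting fluorescence within 5 SD of its mean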;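 further: negative B-score means less thallium flux so channel inhibition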
# Target sequence (Q9NPC2 whole entry, looked up, the tested form may be a part): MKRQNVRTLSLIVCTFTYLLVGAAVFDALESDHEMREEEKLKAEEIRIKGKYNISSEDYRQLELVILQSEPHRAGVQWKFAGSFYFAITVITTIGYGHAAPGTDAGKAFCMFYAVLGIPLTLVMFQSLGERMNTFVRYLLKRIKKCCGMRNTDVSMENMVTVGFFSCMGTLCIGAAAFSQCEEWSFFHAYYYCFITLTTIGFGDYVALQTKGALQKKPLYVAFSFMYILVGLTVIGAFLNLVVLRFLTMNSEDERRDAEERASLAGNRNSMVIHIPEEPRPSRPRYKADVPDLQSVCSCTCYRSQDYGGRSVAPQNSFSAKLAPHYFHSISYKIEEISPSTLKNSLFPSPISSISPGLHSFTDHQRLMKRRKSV
# KCNQ1 block: blocks the human KCNQ1 potassium channel; actives 1.3% (n = 310,000); CHO-K1 KCNQ1, FluxOR thallium flux fluorescence; hits give high values; P51787; B-score at 10 µM;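 active means compounds whose thallium flux B-score, printed positive for inhibition, exceeds three library SD while starting fluorescence stays within three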;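 further: channel opened by potassium depolarization with thallium stimulus after 20 min compound exposure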
# KCNQ1 pot: human KCNQ1 channel potentiation or activation; AID 2648; P51787; B-score at 10 µM; actives 0.35% (n = 310,000); CHO-K1 KCNQ1, thallium flux FluxOR fluorescence; hits give high values;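 active means fluorescence ratio B-score, a plate-corrected score, at least three library SD, with initial intensity B-score within 5 SD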
#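 System: Stable KCNQ1 CHO-K1 line | Incubation: 90 min dye loading and 20 min compound exposure, both at room temperature | Measure: Ratio B score | Medium: Assay buffer for compound exposure, DMSO matched across wells | Compound dosing: Single-concentration screen | Probe or stimulus: K+/Tl+ depolarizing stimulus | Measured by: Kinetic FluxOR fluorescence, 10 s baseline plus 110 s post-stimulus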
# Kir21 block: Kir2.1 (mouse) channel inhibition | actives 0.85% (n = 310,000) | HEK293-Kir2.1, FluxOR thallium flux fluorescence; hits give low values | P35561 | B-score at 10 µM;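 active means fluorescence ratio B-score at or below minus 3 SD of library scores, with starting-brightness B-score within 2 SD, cut at about -4.2 in these data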;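 further: channel flux triggered by added potassium and thallium sulfate stimulus; B-score of peak minus minimum fluorescence over baseline after thallium stimulus; more negative B-score means stronger Kir2.1 block with less thallium influx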
# KCNK9 block conf: confirmation of human KCNK9 potassium channel inhibitors | HEK293 KCNK9 cells, FluxOR thallium flux fluorescence | inhibition, % at 10 µM | AID 492992 | actives 43% (n = 4,900) | shares compounds with KCNK9 block;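 active means thallium signal inhibited by more than 5 SD of the compound-free buffer control wells, on both duplicate plates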;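 further: 0% = assay buffer control wells without compound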
# Kir21 sel: selectivity of KCNK9 modulators against mouse Kir2.1; shares compounds with KCNK9 block; actives 4% (n = 4,900); inhibition, % at 10 µM; Kir2.1 cells, FluxOR thallium flux fluorescence;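 active means thallium signal drop more than 5 SD beyond the mean of the no-compound control wells, seen in both duplicate plates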;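 further: signal is fluorescence rise after thallium addition divided by baseline fluorescence; plate controls were assay buffer only for no effect and full block by chlorpromazine control for full effect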
# KCNK9 uninduced: non-induced cell nonspecific activity of KCNK9 modulators; shares compounds with KCNK9 block; non-induced KCNK9-HEK293, FluxOR thallium flux; inhibition, % at 10 µM; actives 40% (n = 4,900);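 active means thallium signal drop beyond 5 SD of the untreated control mean, on both duplicate plates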;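 further: plate controls were buffer only IC0 wells for no effect and SID17386958 at its maximal inhibitory level for full effect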
# Starred values were filed as active, the others as inactive; i = inactive; nt = no result given.
SMILES,hERG protect,KCNK3 block,KCNK9 block,KCNQ1 block,KCNQ1 pot,Kir21 block,KCNK9 block conf,Kir21 sel,KCNK9 uninduced
COC(=O)c1ccc(C(C(=O)NC2CCCCC2)N(Cc2ccc(F)cc2)C(=O)Cc2cccs2)cc1 (stereo not given),-2.6,i,-10.5*,i,i,-1.48,i,i,31.0%*
C/C(=N/OC(=O)C1CC12CCC2)c1ccc(Br)cc1 (stereo not given),-9.6,i,i,i,i,0.41,i,i,i
c1ccc(Cn2cc(CN3CCCO3)c(-c3ccc4c(c3)OCO4)n2)cc1,-11.3,i,i,i,i,-0.3,nt,nt,nt
O=C(NCC(c1ccco1)N1CCc2ccccc21)C(=O)Nc1ccc(F)cc1F (stereo not given),-7.7,i,-13.6*,i,i,-1.1,32.5%*,i,27.0%*
COc1cc(/C=N/N2C(=O)c3ccccc3NC2(C)c2cccc([N+](=O)[O-])c2)cc(Br)c1O (stereo not given),-16.3,i,-13.8*,i,i,1.52,56.5%*,i,46.0%*
CC[C@@H](C)[C@H](CNC)NC[C@@H](Cc1cccc2ccccc12)NCCc1cccc(C(F)(F)F)c1,-42.0,i,-9.04*,9*,i,-6.47*,38.0%*,52.0%*,33.5%*
Cc1ccc(C(=O)CSC2=C(C#N)C(c3ccco3)C3=C(CC(C)(C)CC3=O)N2)cc1 (stereo not given),-8.3,-10.1*,-8.35*,i,i,-0.04,46.0%*,i,33.0%*
COCCN(CC(=O)Nc1cccc(S(=O)(=O)N2CCCC2)c1)Cc1nc2ccccc2c(=O)[nH]1,nt,i,nt,nt,nt,nt,nt,nt,nt
Cc1ccc(OCC(=O)NNC(=O)C2CSC3(C)CCC(=O)N23)cc1 (stereo not given),-8.2,i,i,i,i,0.73,nt,nt,nt
COc1ccc(/C=C/C(=O)c2ccccc2)cc1COc1ccc(F)cc1,-5.0,i,-12.8*,i,i,0.57,70.0%*,28.5%*,55.0%*
COc1ccc([N+](=O)[O-])cc1NC(=O)C(C)N(C)Cc1ccc(Br)cc1 (stereo not given),-12.3,i,-8.59*,i,i,-2.5,31.0%*,i,37.5%*
CCOC(=O)C1=C(CSc2nc(-c3ccccc3)ccc2C#N)OC(N)=C(C#N)C1c1ccccc1 (stereo not given),-11.7,i,-12.7*,i,i,1.42,47.0%*,i,38.0%*
COc1ccccc1N1CCN(/N=C/C=C\c2ccccc2[N+](=O)[O-])CC1,-16.4,i,i,i,i,2.59,i,i,i
O=c1c2ccccc2nc(N2CCN(c3ccccc3)CC2)n1Cc1ccccc1,-8.7,i,-13.3*,i,i,-1.16,61.5%*,i,39.5%*
COc1ccc(S(=O)(=O)N2CCN(C(=O)c3ccc([N+](=O)[O-])o3)CC2)cc1,-4.6,i,i,i,i,-2.08,nt,nt,nt
Cc1ccc(SCc2c(C#N)c3ccccc3n2C)cc1,-4.4,-9.85*,-11.5*,i,i,-6.57*,57.0%*,i,46.0%*
O=C(c1cccs1)N1N=C(c2ccc(O)cc2)CC1c1ccccc1 (stereo not given),-3.8,i,i,i,i,-0.01,nt,nt,nt
COc1cc(C)ccc1N(CCCN1C(=O)c2cccc3cccc(c23)C1=O)C(=O)c1cccs1,-22.0,i,-14.1*,i,i,1.22,80.0%*,i,33.5%*
C[n+]1c2n(c3ccccc31)N=C(c1cc(C(C)(C)C)c(O)c(C(C)(C)C)c1)CS2,-37.5,-12.8*,-19.5*,7*,i,-7.81*,76.5%*,46.5%*,31.5%*
O=C(OCC(=O)N1CCCc2ccccc21)c1cnc(Cl)c(Cl)c1,-18.9,i,i,i,i,-0.86,i,i,i
Oc1ccc(N=Nc2ccc3c(c2)OCCO3)c2ncccc12,29.5*,i,i,i,15*,1.14,i,i,i
COc1ccc(-c2nn(-c3ccccc3)cc2C(=O)O)cc1N,-7.8,i,i,i,i,-0.35,nt,nt,nt
CC1Cc2ccccc2N1S(=O)(=O)c1cccc(C(=O)NCCCO)c1 (stereo not given),-4.2,i,i,i,i,0.47,nt,nt,nt
CCOC(=O)CCS(=O)(=O)c1nc(-c2ccccc2)cc(C(F)(F)F)n1,-15.3,i,i,i,i,-3.05,nt,nt,nt
COc1cccc(NC(=O)N2CCN(c3nc(-c4cccc(OC)c4)cs3)CC2)c1,-15.9,i,i,i,i,2.04,nt,nt,nt
SMILES,hERG protect,KCNK3 block,KCNK9 block,KCNQ1 block,KCNQ1 pot,Kir21 block,KCNK9 block conf,Kir21 sel,KCNK9 uninduced
COC(=O)COc1cc(OCC(=O)OC)c2c(-c3ccccc3)cc(=O)oc2c1,-9.1,i,i,i,i,-1.3,nt,nt,nt
CN(CC(=O)Oc1ccc(-c2nnco2)cc1)S(=O)(=O)c1ccc(F)cc1,-16.4,i,i,i,i,-1.36,nt,nt,nt
CC1SCC(NC(=O)c2ccc(Cl)cc2)CS1 (stereo not given),-8.7,i,-14.1*,i,i,-0.12,i,i,24.0%*
CCCNC(=O)c1c(CSc2ccc(Cl)cc2)noc1C(=O)NCc1ccccc1,-6.6,i,i,i,i,0.66,i,i,i
COc1ccc(/C=C/C(=O)Nc2ccccc2C(=O)N2CCCC2)cc1,-14.7,i,i,i,i,-1.45,nt,nt,nt
NC(=O)c1ccccc1OCc1nc2ccccc2s1,-14.2,i,i,i,i,1.67,i,i,i
O=C(c1cnn2c(C(F)(F)F)cc(-c3ccccc3)nc12)N1CCCCC1c1cccnc1 (stereo not given),-2.8,i,i,i,i,0.01,nt,nt,nt
CCCn1c(=O)c(C(=O)Nc2cccc(C)n2)c(O)c2ccccc21,-7.0,i,-10.1*,i,i,-0.42,i,i,29.0%*
NC(=O)c1ccc(NC(=O)CSC(=O)c2ccccc2)cc1,nt,i,nt,nt,nt,nt,nt,nt,nt
Clc1cccc(CSc2nccn2-c2ccccc2)c1,-14.1,i,i,i,i,-7.85*,i,i,i
CN(C)CCCN1C(=O)c2cccc3c(Br)ccc(c23)C1=O,-23.6,i,i,i,i,-2.64,nt,nt,nt
COc1cccc(NC(=O)CCc2c(C)nc3nc(CNC(=O)c4cccc(F)c4)nn3c2C)c1,-8.7,i,i,i,i,1.04,nt,nt,nt
